T cruzi intra – intracellular Trypanosoma cruzi inhibition | intracellular Trypanosoma cruzi in host cells, plate reader | AID 651903 | activity score (inhibition), % at 5.01 µM | actives 4.9% (n = 22,000); in the data active means activity score above about 55%; inconclusive means no clear call, values can overlap the other calls;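 further: parasites and compound incubated about four days before reading; 0% = median of neutral control wells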
INS-1E rescue – rescue of cytokine-induced death in INS-1E beta cells; INS-1E cytokine-induced death, ATP luminescence, 48 h; normalised: neutral wells 0, positive control 100; protection from cytokine-induced ATP loss, % at 10 µM; actives 0.1% (n = 20,000); AID 488910;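 active means mean replicate protection from cytokine-induced ATP loss at least 50% and at least 75% of replicates each reaching 50%; inconclusive means meets only one of the two criteria, mean or replicate share; inactive means fails both the mean and replicate share criteria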
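Assay system – rat INS-1E insulinoma cell line · Quantity – 8000 cells per well · Buffer or medium – RPMI without phenol red, 5% FBS · Schedule – 48 h co-treatment, 10 min post-lysis read · Technique – luminescent ATP assay (CellTiter-Glo)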
YB-1 expr inh – YB-1 expression inhibition; AID 434959; U2OS, qRT-PCR YB-1 vs CDIP delta delta Cp, 16 h; hits give high values; zero = DMSO, each unit about twofold; actives 0.37% (n = 30,000); delta delta Cp (YB-1 minus CDIP) (test concentration not listed);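 active means delta delta Cp rounded down to an integer at or above 3, about 3 SD of DMSO wells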;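 further: higher means less YB-1 transcript or more CDIP transcript relative to DMSO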
* hit, by the source's call. Only a selection was taken, and hits are over-represented in it overall.

Results for C[C@H](CO)N1C[C@H](C)[C@H](CN(C)S(=O)(=O)c2cccc(F)c2)Oc2ncc(C#Cc3ccccc3)cc2C1=O ?
T cruzi intra: 51.5; YB-1 expr inh: -0.243

How did CC(C)S(=O)(=O)N1CCN(Cc2ccc(OCCO)cc2)CC1 do in these assays?
YB-1 expr inh: 0.426

What do the screens show for `Cc1ccc(S(=O)(=O)Nc2ccccc2/C(O)=C(/C#N)c2nc3ccccc3n2C)cc1`?
YB-1 expr inh: 0.049

What do the screens show for `C[C@H](CO)N1C[C@H](C)[C@H](CN(C)C(=O)Nc2ccc3c(c2)OCO3)Oc2ncc(-c3cccc(F)c3)cc2C1=O`?
T cruzi intra: -14.8; YB-1 expr inh: 0.277

Results for C[C@H](CO)N1C[C@H](C)[C@H](CN(C)C)Oc2c(NC(=O)Nc3ccc(C(F)(F)F)cc3)cccc2C1=O ?
T cruzi intra: 81.0*; INS-1E rescue: -5.1; YB-1 expr inh: -0.37

Results for C[C@@H]1CN([C@H](C)CO)C(=O)c2cccc(NC(=O)c3ccncc3)c2O[C@H]1CN(C)Cc1ccc(C(F)(F)F)cc1 ?
T cruzi intra: 78.7*; INS-1E rescue: 1.7; YB-1 expr inh: -0.0718

What do the screens show for `Cc1ccc(C(O)(CO)CO)c(O)c1`?
YB-1 expr inh: 0.887

Results for Cc1cc(Br)cc2c1N(C)C(=O)/C2=C1\SC(=Nc2ccc(F)cc2)NC1=O ?
YB-1 expr inh: 1.69

Results for C[C@H](CO)N1C[C@H](C)[C@@H](CN(C)Cc2ccc(-c3ccccc3)cc2)Oc2ccc(NS(=O)(=O)c3ccc(Cl)cc3)cc2C1=O ?
T cruzi intra: 21.7; INS-1E rescue: -16.0; YB-1 expr inh: 0.0484

What do the screens show for `Cc1ccc(/C=N/NC(=O)CCCCCC(=O)NO)o1`?
T cruzi intra: 7.4; INS-1E rescue: 107.5*; YB-1 expr inh: 0.402

What do the screens show for `Cc1ccn2c(-c3nnco3)c(C)nc2c1`?
YB-1 expr inh: -0.277

Results for Cc1nnsc1C(=O)NC(=O)Nc1cc(Cl)cc(Cl)c1 ?
YB-1 expr inh: -0.0474

Results for Cc1nc2c(o1)N(c1ccccc1)C(N)=C(C#N)C2c1ccc(OC(C)C)cc1 (stereo unspecified) ?
YB-1 expr inh: -0.219

What do the screens show for `C[C@@H]1CN([C@H](C)CO)C(=O)Cc2cc(NC(=O)CCC(F)(F)F)ccc2O[C@H]1CN(C)Cc1ccc(C(F)(F)F)cc1`?
T cruzi intra: 49.4; INS-1E rescue: -6.8; YB-1 expr inh: 0.0754

How did O=C(N/N=C/c1cc(O)ccc1Br)c1ccccc1O do in these assays?
T cruzi intra: -7.1; INS-1E rescue: -44.9; YB-1 expr inh: 0.0288

Results for O=C(Oc1ccc(OC(=O)c2ccco2)cc1)c1ccco1 ?
YB-1 expr inh: 0.519

What do the screens show for `C[C@@H]1CN([C@@H](C)CO)C(=O)Cc2cc(NC(=O)Nc3ccc4c(c3)OCO4)ccc2O[C@@H]1CN(C)Cc1ccc(Cl)c(Cl)c1`?
T cruzi intra: 46.9; INS-1E rescue: -39.9; YB-1 expr inh: 0.0857

What do the screens show for `C[C@H]1CN([C@@H](C)CO)C(=O)c2cccc(NC(=O)Nc3ccc(C(F)(F)F)cc3)c2O[C@H]1CN(C)C(=O)Nc1ccc(C(F)(F)F)cc1`?
T cruzi intra: 48.4; INS-1E rescue: -2.9; YB-1 expr inh: 0.386

What do the screens show for `C[C@H](CO)N1C[C@H](C)[C@H](CN(C)CC2CCCCC2)Oc2c(NC(=O)Nc3ccc(C(F)(F)F)cc3)cccc2C1=O`?
T cruzi intra: 56.3*; INS-1E rescue: -82.1; YB-1 expr inh: -0.755

How did c1ccc(-c2cc3ccsc3o2)cc1 do in these assays?
YB-1 expr inh: -0.411

How did C[C@@H]1CN([C@@H](C)CO)C(=O)c2cccc(NC(=O)NC3CCCCC3)c2O[C@H]1CN(C)Cc1ccc(Cl)c(Cl)c1 do in these assays?
T cruzi intra: 62.4*; INS-1E rescue: -4.7; YB-1 expr inh: -0.117

How did C[C@H]1CN([C@@H](C)CO)C(=O)Cc2cc(NC(=O)Nc3ccccc3)ccc2O[C@H]1CN(C)Cc1ccc2c(c1)OCO2 do in these assays?
T cruzi intra: 2.1; INS-1E rescue: 2.9; YB-1 expr inh: -0.594

What do the screens show for `CN1CCN(CCCN2C(=O)CSC2c2ccc(F)cc2)CC1` (stereo unspecified)?
YB-1 expr inh: -0.63

Results for COc1cc(O)c(C(=O)c2c(C)cc(O)cc2OC)c(O)c1 ?
YB-1 expr inh: -0.0182

What do the screens show for `COc1ccc(NC(=O)N(C)C[C@@H]2Oc3ncc(-c4cccc(C(F)(F)F)c4)cc3C(=O)N([C@H](C)CO)C[C@@H]2C)cc1`?
T cruzi intra: 59.4*; YB-1 expr inh: -0.0146

Results for C[C@H](CO)N1C[C@H](C)[C@H](CN(C)Cc2ccc(Oc3ccccc3)cc2)Oc2c(NC(=O)C3CCOCC3)cccc2C1=O ?
T cruzi intra: 7.1; INS-1E rescue: -9.3; YB-1 expr inh: 0.533

How did CC(C)CC1NC(=O)C2CCCN2C1=O (stereo unspecified) do in these assays?
YB-1 expr inh: 0.412

Results for C[C@H](CO)N1C[C@H](C)[C@H](CN(C)S(C)(=O)=O)Oc2ncc(C#Cc3cccc(F)c3)cc2C1=O ?
T cruzi intra: -5.7; YB-1 expr inh: -0.33

How did C[C@@H]1CN([C@@H](C)CO)C(=O)Cc2cc(NC(=O)Nc3ccc(C(F)(F)F)cc3)ccc2O[C@@H]1CN(C)Cc1ccc(C(=O)O)cc1 do in these assays?
T cruzi intra: -24.1; INS-1E rescue: 8.5; YB-1 expr inh: 0.257

How did NC(=S)/N=C1\CCCCC1=C1CCCCC1 do in these assays?
YB-1 expr inh: 0.154

Results for C[C@H](CO)N1C[C@H](C)[C@@H](CN(C)C(=O)Nc2cccc3ccccc23)Oc2c(NC(=O)Nc3ccc(C(F)(F)F)cc3)cccc2C1=O ?
T cruzi intra: 61.3*; INS-1E rescue: -7.5; YB-1 expr inh: 0.561

Results for C[C@@H]1CN([C@@H](C)CO)C(=O)Cc2cc(NC(=O)Nc3ccccc3)ccc2O[C@@H]1CN(C)Cc1ccc(Cl)c(Cl)c1 ?
T cruzi intra: 68.3*; INS-1E rescue: -50.1; YB-1 expr inh: 0.0763

How did C[C@H]1CN([C@@H](C)CO)C(=O)Cc2cc(NC(=O)C3CCCCC3)ccc2O[C@@H]1CN(C)Cc1ccc(Oc2ccccc2)cc1 do in these assays?
T cruzi intra: 59.1*; INS-1E rescue: -29.2; YB-1 expr inh: 0.16

Results for C[C@@H]1CN([C@@H](C)CO)C(=O)c2cccc(NC(=O)c3ccncc3)c2O[C@H]1CN(C)Cc1ccc(C(F)(F)F)cc1 ?
T cruzi intra: 77.3*; INS-1E rescue: 4.1; YB-1 expr inh: -0.12

Results for CC(C)/C(=N/O)c1ccccc1 ?
YB-1 expr inh: 0.145

How did C[C@H]1CN([C@@H](C)CO)C(=O)c2cccc(NC(=O)C3CC3)c2O[C@H]1CN(C)C(=O)Nc1ccc2c(c1)OCO2 do in these assays?
T cruzi intra: -6.1; INS-1E rescue: 7.1; YB-1 expr inh: 1.14

How did C[C@H]1CN([C@@H](C)CO)C(=O)Cc2cc(NC(=O)Nc3ccc(C(F)(F)F)cc3)ccc2O[C@@H]1CN(C)Cc1ccc(Cl)c(Cl)c1 do in these assays?
T cruzi intra: -4.5; INS-1E rescue: -11.7; YB-1 expr inh: 0.159

What do the screens show for `CN1CCN(CCOc2ccccc2)CC1`?
YB-1 expr inh: -0.397

High-throughput results as filed in PubChem.
